Data set [1] is described as follows: Cytotoxicity against human TZM-bl cells at 10 uM after 48 hrs by MTT assay. Type of data set: cell-based. A digest of the protocol:
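TZM-bl cells plated and held 18 h at 37 °C, then exposed to compounds for 48 h. MTT (5 mg/mL stock, 20 µL per well) added and incubated 3 h at 37 °C. Plates shaken 10 min at room temperature. OD550 read against a 690 nm reference. Single test concentration of 10 µM.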
(In general: Tetrazolium dyes change colour on reduction, which living cells bring about.)

For data set [2], the system named is Human immunodeficiency virus. The experiment in a line: Antiviral activity against HIV infected in human TZM-bl cells at 10 uM after 48 hrs by luciferase-based reporter gene assay. Type of data set: functional. The following applies: Human immunodeficiency virus 1, TZM-bl. The gist of the method: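 TZM-bl cells seeded at 10^4 cells/well. Next day, compounds were added at 10 µM with AZT and MK-0518 reference controls, then pseudotyped HIV-1 was added (final DMSO 2%). Plates were incubated 48 h at 37 °C in humidified CO2. Steady-Glo substrate was added, cells lysed 20 min in the dark, and luciferase luminescence was read.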

The subject of data set [3] is Tobacco mosaic virus. Put plainly: In vitro antiviral activity against TMV assessed as inhibition rate at 500 ug/mL. The class given is functional.
The test system of data set [4] is Tobacco mosaic virus. Put plainly: In vivo antiviral activity against TMV assessed as protection effect at 500 ug/mL. Type of data set: functional.
Data set [5] deals with Tobacco mosaic virus. Put plainly: In vivo antiviral activity against TMV assessed as viral inactivation effect at 500 ug/mL. Type of data set: functional.
The subject of data set [6] is Tobacco mosaic virus. Put plainly: In vivo antiviral activity against TMV assessed as curative effect at 500 ug/mL. Type of data set: functional.

Structures are written as SMILES.

In the case of `COc1c(C(=O)NCc2ccc(F)cc2)ccc2c1C(=O)N(C)C(c1ccc(F)cc1)N2` (centres undefined), the Activity entry in data set [1] was “Non-toxic”; with Tobacco mosaic virus [4], 28.9%; with Tobacco mosaic virus [5], 30.4%; in the data set on Tobacco mosaic virus [6], 26.3%. For the same molecule, in data set [2], the inhibition (commonly the drop in the measured response relative to a control, in per cent) at 10 µM amounted to 31%. Also, the inhibition at 500 µg/mL in the data set on Tobacco mosaic virus [3] was determined as 24.2%.

In the case of `COc1c(C(=O)NCc2ccc(F)cc2)ccc2c1C(=O)N(C)C(c1ccc([N+](=O)[O-])cc1)N2` (centres undefined), the Activity result is “Non-toxic” in data set [1], 20.3% with Tobacco mosaic virus [4], 18.9% in the data set on Tobacco mosaic virus [5] and 15% in the data set with Tobacco mosaic virus [6]. Further, the inhibition at 10 µM in data set [2] stood at 64.9%. Further, the inhibition at 500 µg/mL in the data set on Tobacco mosaic virus [3] turned out to be 19.5%.

On to `COc1c(C(=O)NCc2ccc(F)cc2)ccc2c1C(=O)N(C)C(c1ccco1)N2` (centres undefined), for which the Activity entry in data set [1] is “Non-toxic”; in the data set with Tobacco mosaic virus [4], 0%; in the data set on Tobacco mosaic virus [5], 8.2%; with Tobacco mosaic virus [6], 0%. Moreover, in data set [2], the inhibition at 10 µM is 8.1%. In addition, the inhibition at 500 µg/mL with Tobacco mosaic virus [3] was determined as 7.5%.

On to `COc1c(C(=O)NCc2ccc(F)cc2)ccc2c1C(=O)N(C)C(c1cccs1)N2` (centres undefined), for which the Activity result in data set [1] is on record as “Non-toxic”; with Tobacco mosaic virus [4] it was 5.4%; in the data set on Tobacco mosaic virus [5] it was 13.7%; with Tobacco mosaic virus [6], 0%. Also, the inhibition at 10 µM in data set [2] stood at 17.5%. In addition, the inhibition at 500 µg/mL with Tobacco mosaic virus [3] is 16.3%.

`COc1c(C(=O)NCc2ccc(F)cc2)ccc2c1C(=O)N(C)C(c1ccccn1)N2` (centres undefined): the Activity entry in data set [1] is reported as “Non-toxic”; in the data set with Tobacco mosaic virus [4], 8.7%; in the data set with Tobacco mosaic virus [5], 15.2%; in the data set with Tobacco mosaic virus [6] it was 0%. Besides, the inhibition at 10 µM in data set [2] is 9.9%. The inhibition at 500 µg/mL in the data set on Tobacco mosaic virus [3] was determined as 0%.

As for `CCCCC1Nc2ccc(C(=O)NCc3ccc(F)cc3)c(OC)c2C(=O)N1C` (centres undefined), the Activity entry in data set [1] was “Non-toxic”. In data set [2], the inhibition at 10 µM turned out to be 3.2%.

In the case of `COc1c(C(=O)NCc2ccc(F)cc2)ccc2c1C(=O)N(C)C(Cc1ccc(F)cc1)N2` (centres undefined), the Activity entry in data set [1] is on record as “Non-toxic”. Further, the inhibition at 10 µM in data set [2] worked out at 15.6%.

Consider `COc1c(C(=O)NCc2ccc(F)cc2)ccc2c1C(=O)N(C)C(Cc1ccc([N+](=O)[O-])cc1)N2` (centres undefined), for which the Activity result in data set [1] is “Non-toxic”. Moreover, the inhibition at 10 µM in data set [2] is -17.7%.

Turning to `COc1c(C(=O)NCc2ccc(F)cc2)ccc2nc(-c3ccc(F)cc3)n(C)c(=O)c12`, the Activity entry is “Non-toxic” in data set [1], 7.4% in the data set with Tobacco mosaic virus [4], 13.3% with Tobacco mosaic virus [5] and 8.2% in the data set with Tobacco mosaic virus [6]. In addition, the inhibition at 10 µM in data set [2] was determined as 27.6%.

For `COc1c(C(=O)NCc2ccc(F)cc2)ccc2nc(-c3ccc([N+](=O)[O-])cc3)n(C)c(=O)c12`, the Activity entry in data set [1] is listed as “Non-toxic”. Moreover, the inhibition at 10 µM in data set [2] was -3.8%.

Take `COc1c(C(=O)NCc2ccc(F)cc2)ccc2nc(-c3ccco3)n(C)c(=O)c12`: the Activity result in data set [1] is “Non-toxic”; with Tobacco mosaic virus [4], 11.7%; in the data set on Tobacco mosaic virus [5], 0%; with Tobacco mosaic virus [6] it was 8.9%. Besides, in data set [2], the inhibition at 10 µM was determined as 1.6%. In addition, the inhibition at 500 µg/mL in the data set with Tobacco mosaic virus [3] is 10%.

With `COc1c(C(=O)NCc2ccc(F)cc2)ccc2nc(-c3cccs3)n(C)c(=O)c12`, the Activity entry is “Non-toxic” in data set [1], 12.7% with Tobacco mosaic virus [4], 20.4% in the data set with Tobacco mosaic virus [5] and 9.4% in the data set with Tobacco mosaic virus [6]. For the same molecule, the inhibition at 10 µM in data set [2] was found to be 25.1%. Besides, the inhibition at 500 µg/mL with Tobacco mosaic virus [3] was 0%.

`COc1c(C(=O)NCc2ccc(F)cc2)ccc2nc(-c3ccccn3)n(C)c(=O)c12`: the Activity result in data set [1] is given as “Non-toxic”; with Tobacco mosaic virus [4] it was 19.5%; in the data set with Tobacco mosaic virus [5] it was 29.4%; in the data set with Tobacco mosaic virus [6], 17.6%. Moreover, the inhibition at 10 µM in data set [2] is 44.6%. The inhibition at 500 µg/mL with Tobacco mosaic virus [3] came to 21.3%.

Regarding `CCCCc1nc2ccc(C(=O)NCc3ccc(F)cc3)c(OC)c2c(=O)n1C`, in data set [1], the Activity result was “Non-toxic”. The inhibition at 10 µM in data set [2] turned out to be 19.1%.

Take `COc1c(C(=O)NCc2ccc(F)cc2)ccc2nc(Cc3ccc(F)cc3)n(C)c(=O)c12`: the Activity entry in data set [1] is “Non-toxic”; in the data set on Tobacco mosaic virus [4] it was 17.7%; in the data set with Tobacco mosaic virus [5], 10.6%; in the data set with Tobacco mosaic virus [6] it was 15.2%. Further, in data set [2], the inhibition at 10 µM was -27.4%. Also, the inhibition at 500 µg/mL in the data set on Tobacco mosaic virus [3] amounted to 21.2%.

On to `COc1c(C(=O)NCc2ccc(F)cc2)ccc2nc(Cc3ccc([N+](=O)[O-])cc3)n(C)c(=O)c12`, for which the Activity result in data set [1] is listed as “Non-toxic”; in the data set on Tobacco mosaic virus [4] it was 12.4%; in the data set with Tobacco mosaic virus [5] it was 0%; in the data set with Tobacco mosaic virus [6] it was 0%. Besides, the inhibition at 10 µM in data set [2] was -33.8%.

As for `Cn1c(-c2ccc(F)cc2)nc2ccc(C(=O)NCc3ccc(F)cc3)c(O)c2c1=O`, the Activity result in data set [1] is on record as “Non-toxic”. In data set [2], the inhibition at 10 µM was 68.4%.

Turning to `Cn1c(-c2ccc([N+](=O)[O-])cc2)nc2ccc(C(=O)NCc3ccc(F)cc3)c(O)c2c1=O`, the Activity entry in data set [1] is listed as “Non-toxic”. Besides, the inhibition at 10 µM in data set [2] turned out to be 77.5%.

Regarding `Cn1c(-c2ccco2)nc2ccc(C(=O)NCc3ccc(F)cc3)c(O)c2c1=O`, the Activity entry in data set [1] is “Non-toxic”. Besides, the inhibition at 10 µM in data set [2] is -9.2%.

Take `Cn1c(-c2cccs2)nc2ccc(C(=O)NCc3ccc(F)cc3)c(O)c2c1=O`: the Activity result in data set [1] was “Non-toxic”; in the data set on Tobacco mosaic virus [4], 9.8%; in the data set on Tobacco mosaic virus [5], 8.2%; in the data set with Tobacco mosaic virus [6], 10.9%. Moreover, the inhibition at 10 µM in data set [2] was found to be 33.2%. Further, the inhibition at 500 µg/mL in the data set on Tobacco mosaic virus [3] stood at 14.5%.

With `Cn1c(-c2ccccn2)nc2ccc(C(=O)NCc3ccc(F)cc3)c(O)c2c1=O`, the Activity entry in data set [1] is recorded as “Non-toxic”. The inhibition at 10 µM in data set [2] is -11%.

With `CCCCc1nc2ccc(C(=O)NCc3ccc(F)cc3)c(O)c2c(=O)n1C`, the Activity entry in data set [1] is recorded as “Non-toxic”. The inhibition at 10 µM in data set [2] came to 2.4%.

Take `Cn1c(Cc2ccc(F)cc2)nc2ccc(C(=O)NCc3ccc(F)cc3)c(O)c2c1=O`: in data set [1], the Activity result was “Non-toxic”. Moreover, in data set [2], the inhibition at 10 µM was 49.5%.

Take `Cn1c(Cc2ccc([N+](=O)[O-])cc2)nc2ccc(C(=O)NCc3ccc(F)cc3)c(O)c2c1=O`: the Activity entry in data set [1] is recorded as “Non-toxic”; in the data set with Tobacco mosaic virus [4] it was 16.8%; in the data set on Tobacco mosaic virus [5] it was 12.7%; with Tobacco mosaic virus [6] it was 13.3%. In addition, in data set [2], the inhibition at 10 µM was determined as 29%. Moreover, the inhibition at 500 µg/mL with Tobacco mosaic virus [3] is 18.4%.

Take `Cc1nnc(C(=O)NC(C)(C)c2nc(C(=O)NCc3ccc(F)cc3)c(O)c(=O)n2C)o1` [RALTEGRAVIR]: the inhibition at 10 µM in data set [2] was 95.2%.

`NC(=O)c1ncn([C@@H]2O[C@H](CO)[C@@H](O)[C@H]2O)n1` [RIBAVIRIN]: in the data set with Tobacco mosaic virus [3], the inhibition at 500 µg/mL is 38.5%. Besides, the Activity was 39.6% in the data set with Tobacco mosaic virus [4], 34.2% in the data set with Tobacco mosaic virus [5] and 32.7% with Tobacco mosaic virus [6].

In the case of `Cc1cn([C@H]2C[C@H](N=[N+]=[N-])[C@@H](CO)O2)c(=O)[nH]c1=O` [ZIDOVUDINE], the inhibition at 10 µM in data set [2] was 98.1%.

Values taken from ChEMBL document CHEMBL2034979, “Design, synthesis and antiviral activity of novel quinazolinones” (Eur J Med Chem, 2012).
